Results taken from ChEMBL document CHEMBL4513216, “Probing the Open Global Health Chemical Diversity Library for Multistage-Active Starting Points for Next-Generation Antimalarials” (ACS Infect Dis, 2020).

Assay: Toxicity liver stage against HepG2, at 10uM
Type: cell-based
Parameters: test concentration 10 uM, cell line HepG2-A16-CD81EGFP
Details: human, HepG2-A16-CD81EGFP cells; read-out: INHIBITION
Summary of the method: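 Uninfected HepG2-A16-CD81EGFP cells, 3 × 10^3 per well, 1536-well, plated on prespotted compound at 10 μM final, parasite-free screening media added to match infected plates; puromycin 10 μM positive, DMSO 0.5% negative; run in parallel with 48 h PbLuc assay at 37 °C, 5% CO2; viability by CellTiter-Glo luminescence, normalized to controls.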

Row | SMILES | cytotoxicity at 10 µM [%]
1 | CC(C)NC(=O)N1CCN2C(=O)N(Cc3ccc(F)cc3)C[C@H]2C1 | 0.88
2 | COC(=O)N1CC[C@@]2(O)CCCC[C@H]2[C@@H]1c1ccc2c(c1)OCO2 | 2.91
3 | Cc1ccc(S(=O)(=O)c2ncccc2CN2CCCC2)cc1 | -49.4
4 | Cc1noc(C)c1S(=O)(=O)NCC(O)c1ccc2c(c1)CCO2 (configuration not stated) | 0.407
5 | COc1ccc(C(=O)N2CCO[C@H]3[C@H](OCC4CC4)CC[C@@H]32)cc1F | 18.2
6 | CN(C)CCNC(=O)c1nc2c(o1)CN(c1ncccn1)C2 | -0.603
7 | Cc1noc(C)c1CN1CC2(CCN(C(=O)c3cccn3C)C2)CC1=O (configuration not stated) | 6.53
8 | CCc1ccc(C(=O)N2CC(C(=O)NC(C)C)C3(CCOCC3)C2)cc1 (configuration not stated) | 3.65
9 | CCOC(=O)C1CCN(C(=O)c2cc(F)ccc2-n2cnnn2)CC1 | -0.121
10 | CCN1CCCC(O)(CN(C)Cc2c(C)nn(C)c2C)C1 (configuration not stated) | 4.95
11 | Cc1noc(-c2cnc(NCC3CCCO3)nc2-c2ccco2)c1C (configuration not stated) | 7.74
12 | COCC(=O)N1CCCC(c2nc(N(C)C)ncc2-c2ccccc2)C1 (configuration not stated) | 6.1
13 | CNC(=O)c1sc2ccccc2c1CC1CCCCN1Cc1ncc[nH]1 (configuration not stated) | 2.35
14 | Cc1nccn1CC1CCCN(S(=O)(=O)c2cnn(C)c2)C1 (configuration not stated) | 8.58
15 | CC(=O)N1CCc2nnc(C3CCCCN3CC3CCCCC3)n2CC1 (configuration not stated) | 10.2
16 | Cc1nccc(N2CCCC(C)(C(=O)NC3CCCC3)C2)n1 (configuration not stated) | -18.6
17 | CN1CCN(C(=O)C2CCCN(c3cccnn3)C2)CC1 (configuration not stated) | -10.8
18 | Cc1cccc(CN2CCC(C3Nc4ccccc4S(=O)(=O)N3)CC2)n1 (configuration not stated) | -18.9
19 | CC(C)N1CCC(c2nccnc2Nc2ncccn2)CC1 | -23.7
20 | CNC(=O)C1(c2cnccn2)CCCN1C(=O)c1ccccn1 (configuration not stated) | 10.1
21 | CC(=O)N1Cc2ccccc2CC2(CCCCN2C)C1 (configuration not stated) | 3.87

Row | SMILES | cytotoxicity at 10 µM [%]
22 | O=C(Nc1c(N2CCCC2)cccc1N1CCCC1)c1cnsn1 | -43
23 | CC(C)c1nccn1CC1CCCN1Cc1nc2ccccc2n1C (configuration not stated) | -43.9
24 | CCc1c(NCc2cccnc2)cnn1CC(C)C | -0.625
25 | CCC(CNC(=O)Cn1ccnc1)Oc1cccc(F)c1 (configuration not stated) | -45.8
26 | Cc1cc(C)c(CNC(=O)NCCc2cccnc2)c(=O)[nH]1 | -53.3
27 | Cn1cccc(NC(=O)NCc2cccc(CO)c2)c1=O | -55.5
28 | Cc1cc(C)n(CC(C)CNC(=O)NCc2c(C)cc(C)[nH]c2=O)n1 (configuration not stated) | -7.86
29 | C=C(C)CN1CCC(NC(=O)Nc2ccc(F)c(C(N)=O)c2)CC1 | -6.08
30 | COCCN1CCC(CNC(=O)Nc2ccc(-c3ccccc3)cc2)C1 (configuration not stated) | -15.2
31 | Cc1occc1C(=O)NCC(=O)NCCOc1ccc2c(c1)CCC2 | -2.83
32 | Cc1cnn(CC2CCCN2Cc2cc(=O)n3cc(C)ccc3n2)c1 (configuration not stated) | -10.9
33 | COc1ccc(N)c(N2CCN(C(C)=O)CC2)n1 | -6.22
34 | Cc1cc(NC(=O)CN(C)CC2CCCN2c2cccnn2)n(C)n1 (configuration not stated) | 7.85
35 | Cc1ccc(CN(C)C(=O)CN2CCCC2Cn2cncn2)cc1 (configuration not stated) | 7.84
36 | CN(C)C(=O)C1CCCN1CCCNC(=O)c1ccccc1Cl (configuration not stated) | -8.27
37 | Cn1cnnc1-c1ccnc(NCc2ccc3c(c2)OCCO3)c1 | -11
38 | Cc1c(C(=O)NC2(C#N)CCSC2)nnn1-c1ccccc1Cl (configuration not stated) | -5.34
39 | COCCOc1ncccc1C(=O)Nc1c(C)cnn1CC1CC1 | 3.36
40 | O=C(Nc1ccc(-n2cccn2)cc1)N1CCC(O)C1 (configuration not stated) | 19.9
41 | CCC(C)Oc1cc(C(=O)Nc2nnc(C(C)C)[nH]2)ccn1 (configuration not stated) | -11.2
42 | CSc1ccsc1C(=O)NS(=O)(=O)c1ccc(F)cc1 | -3.91

Row | SMILES | cytotoxicity at 10 µM [%]
43 | COC(=O)C1CCN(C(=O)Nc2cc(-n3cccc3)ccc2F)CC1 | 5.44
44 | CCc1nc(CCNc2ccc(S(N)(=O)=O)cc2C#N)cs1 | -54.6
45 | Cc1nc(-c2ccc(Cl)s2)sc1C(=O)O | 7.51
46 | N#Cc1ccc(N2CCCN(CC(=O)N3CCOCC3)CC2)cc1 | 6.62
47 | COCCN1CCC(CNC(=O)C2(C#N)CCCC2)CC1 | 6.93
48 | COC1CCC(N(C)c2ccnc(N(C)C)n2)CC1 (configuration not stated) | -13.6
49 | CN(C1CCCC1)C(C)(C)C(=O)NCCS(C)(=O)=O | -49.7
50 | CCN(CC(=O)NC(C)C)S(=O)(=O)N1CCC(C)C1 (configuration not stated) | -3.26
51 | COCC(NC(=O)c1cc[nH]n1)c1cccc(C(F)(F)F)c1 (configuration not stated) | -10.7
52 | CNc1ncc(-c2ccnn2C2CCN(C(C)=O)CC2)cn1 | 0.581
53 | Cc1nn(C)c(C)c1CN(C)c1nc(C2CCCC2)nc2c1cnn2C | 27.9
54 | Cn1ccnc1C1CCCN(C(=O)c2ccncc2F)C1 (configuration not stated) | 3.18
55 | Cc1nc(CC(=O)NCCN2CCC(c3ccccc3C)C2)cs1 (configuration not stated) | -40
56 | COc1ccc(NC(=O)c2cccc(CN3CCCC3C)c2)cc1OC (configuration not stated) | 0.636
57 | CC(C)n1ccnc1C1CCN(Cc2ccc(C(F)(F)F)c(F)c2)CC1 | -7.43
58 | Cc1c[nH]c(CN2CCC3(CCCN(Cc4ccc(F)c(F)c4)C3)C2)n1 (configuration not stated) | -7.22
59 | Cc1ccncc1C(=O)N1C[C@H]2CN(CC3CCC3)C[C@@]2(C(=O)O)C1 | -5.73
60 | CCCc1nc(N(C)CCc2noc(C(C)C)n2)c2cnn(C)c2n1 | 3.86
61 | CN(C(=O)c1cccnc1)C1CCCN(CCc2ccccc2)C1 (configuration not stated) | -3.59
62 | Cc1nccn1CCC(=O)N1CCC2(CCC(=O)N(CC3CC3)C2)CC1 | -8.46
63 | CSc1nc(O)c(Cc2ccccc2)c(=O)n1-c1ccccc1 | -6.24

Row | SMILES | cytotoxicity at 10 µM [%]
64 | COc1cc(Cl)cc(C(=O)N2CCC3(CCCNC3)C2)c1 (configuration not stated) | -7
65 | N#Cc1nccnc1N1CCC(C(O)c2cccs2)CC1 (configuration not stated) | -38
66 | C=C(C)COc1cccc(C(=O)N(C)C(C)c2ccncn2)c1 (configuration not stated) | -50
67 | CCN(Cc1ccc(C(C)C)cc1)C(=O)c1csc(CN(C)C)n1 | -3.84
68 | O=C(O)c1cccnc1CN1CCOc2ccccc2C1 | 7.66
69 | Cc1nn(C)c(C)c1CN(C(=O)c1cnc(O)cn1)C(C)C | 2.62
70 | Cc1cc(C2CCCCN2C(=O)CN2CC3(CCNCC3)OC2=O)no1 (configuration not stated) | 8.69
71 | CCCc1nnc(N2CCC3(CC2)CN(C)C(=O)O3)o1 | 2.64
72 | Cc1nc(NCc2ccc(C)o2)cc(C2CCNCC2)n1 | 4.52
73 | CN1CC2(CCCN(Cc3cccc(Oc4ccccc4)c3)C2)OC1=O (configuration not stated) | 5.09
74 | COc1cc2c(cc1CNC(=O)C(C)n1ccnc1C(C)C)OCCO2 (configuration not stated) | -1.3
75 | N#CCCn1nc(C(F)(F)F)c2c1CCCC2 | -11.9
76 | Cc1cnn(CC2CCCCN2C(=O)c2ccc(NC3CC3)nc2)c1 (configuration not stated) | -11.9
77 | Cc1cn2c(n1)CCC(NC(=O)c1ccc(S(C)(=O)=O)o1)C2 (configuration not stated) | -6.92
78 | COc1ccc(F)cc1C(=O)N1CCCC(n2nc(C)nc2C)C1 (configuration not stated) | 3.05
79 | COCCN1CCCN(C(=O)NC(C)Cn2cccn2)CC1 (configuration not stated) | -9.39
80 | CCOC(=O)C1(Cc2ccccc2-c2ccccc2OC)CCNCC1 | -1.47
81 | CC(=O)NCC(=O)N1CCn2cc(CN(C)Cc3ccco3)nc2C1 | 4.81
82 | Cc1ccc(N2CC[C@H](OCC3CC3)[C@@H]2Cc2cccnc2)nn1 | 1.13
